From ChEMBL document CHEMBL4190374, “Structure-Function Evaluation of Imidazopyridine Derivatives Selective for δ-Subunit-Containing γ-Aminobutyric Acid Type A (GABAA) Receptors” (J Med Chem, 2018)
The source made the active and inactive calls. The rule behind the calls is not given here.

Key:
[1] = target: T1, Gamma-aminobutyric acid receptor subunit alpha-6/beta-3/delta (Rattus norvegicus, UniProt P18506+P30191+P63079); test: Displacement of [3H]EBOB from rat GABA-A receptor alpha6beta3delta expressed in HEK293 cell membranes after 90 mins by liquid scintillation counting analysis
In short: (§1)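 Crude membranes from HEK 293 cells transiently Ca-phosphate-transfected with rat subunit cDNAs, harvested at 48 h. Membranes (150-200 µg protein) incubated with 3 nM [3H]EBOB in 50 mM Tris/citrate pH 7.3 plus 0.2 M NaCl. Compound up to 10 µM, final DMSO 0.1%, no GABA, 90 min at 21 °C. Bound radioligand collected by GF/C filtration and counted by scintillation.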

[2] = target: Gamma-aminobutyric acid receptor subunit alpha-6/beta-2/delta (Rattus norvegicus, UniProt P18506+P30191+P63138); test: Displacement of [3H]EBOB from rat GABA-A receptor alpha6beta2delta expressed in HEK293 cell membranes after 90 mins by liquid scintillation counting analysis; in short: as §1
[3] = target: T2, Gamma-aminobutyric acid receptor subunit alpha-6/beta-3/gamma-2 (Rattus norvegicus) (UniProt P18508+P30191+P63079); test: Displacement of [3H]EBOB from rat GABA-A receptor alpha6beta3gamma2 expressed in HEK293 cell membranes up to 10 uM after 90 mins by liquid scintillation counting analysis relative to control; in short: as §1
[4] = target: Gamma-aminobutyric acid receptor subunit alpha-6/beta-2/delta (Rattus norvegicus) (UniProt P18506+P30191+P63138); test: Displacement of [3H]EBOB from rat GABA-A receptor alpha6beta2delta expressed in HEK293 cell membranes up to 10 uM after 90 mins by liquid scintillation counting analysis relative to control; in short: as §1
[5] = target: T3, Gamma-aminobutyric acid receptor subunit alpha-1/beta-3/gamma-2 (Rattus norvegicus) (UniProt P18508+P62813+P63079); test: Displacement of [3H]EBOB from rat GABA-A receptor alpha1beta3gamma2 expressed in HEK293 cell membranes at 20 uM after 90 mins by liquid scintillation counting analysis relative to control
[6] = target: T4, Gamma-aminobutyric acid receptor subunit alpha-1/beta-3/delta (Rattus norvegicus) (UniProt P18506+P62813+P63079); test: Displacement of [3H]EBOB from rat GABA-A receptor alpha1beta3delta expressed in HEK293 cell membranes at 20 uM after 90 mins by liquid scintillation counting analysis relative to control
[7] = target: T5, Gamma-aminobutyric acid receptor subunit alpha-4/beta-3 (Rattus norvegicus) (UniProt P28471+P63079); test: Displacement of [3H]EBOB from rat GABA-A receptor alpha4beta3 expressed in HEK293 cell membranes at 20 uM after 90 mins by liquid scintillation counting analysis relative to control
[8] = target: T6, Gamma-aminobutyric acid receptor subunit alpha-4/beta-3/gamma-2 (Rattus norvegicus) (UniProt P18508+P28471+P63079); test: Displacement of [3H]EBOB from rat GABA-A receptor alpha4beta3gamma2 expressed in HEK293 cell membranes at 20 uM after 90 mins by liquid scintillation counting analysis relative to control
[9] = target: T7, Gamma-aminobutyric acid receptor subunit alpha-4/beta-3/delta (Rattus norvegicus) (UniProt P18506+P28471+P63079); test: Displacement of [3H]EBOB from rat GABA-A receptor alpha4beta3delta expressed in HEK293 cell membranes at 20 uM after 90 mins by liquid scintillation counting analysis relative to control
[10] = target: T8, Gamma-aminobutyric acid receptor subunit alpha-6/beta-3 (Rattus norvegicus) (UniProt P30191+P63079); test: Displacement of [3H]EBOB from rat GABA-A receptor alpha6beta3 expressed in HEK293 cell membranes at 20 uM after 90 mins by liquid scintillation counting analysis relative to control
[11] = target: T8, Gamma-aminobutyric acid receptor subunit alpha-6/beta-3 (Rattus norvegicus); test: (§2) Displacement of [3H]EBOB from rat GABA-A receptor alpha6beta3 expressed in HEK293 cell membranes after 90 mins in presence of GABA by liquid scintillation counting analysis
[12] = target: T9, Gamma-aminobutyric acid receptor subunit alpha-6/beta-3 (Rattus norvegicus, UniProt P30191+P63079); test: as §2
[13] = target: T2, Gamma-aminobutyric acid receptor subunit alpha-6/beta-3/gamma-2 (Rattus norvegicus); test: (§3) Displacement of [3H]EBOB from rat GABA-A receptor alpha6beta3gamma2 expressed in HEK293 cell membranes after 90 mins in presence of GABA by liquid scintillation counting analysis
[14] = target: T10, Gamma-aminobutyric acid receptor subunit alpha-6/beta-3/gamma-2 (Rattus norvegicus, UniProt P18508+P30191+P63079); test: as §3
[15] = target: T11, Gamma-aminobutyric acid receptor subunit alpha-6/beta-3/delta (Rattus norvegicus) (UniProt P18506+P30191+P63079); test: (§4) Displacement of [3H]EBOB from rat GABA-A receptor alpha6beta3delta expressed in HEK293 cell membranes after 90 mins in presence of GABA by liquid scintillation counting analysis
[16] = target: T1, Gamma-aminobutyric acid receptor subunit alpha-6/beta-3/delta; test: as §4
[17] = target: GABA A receptor alpha-6/beta-2/gamma-2 (Rattus norvegicus) (UniProt P18508+P30191+P63138); test: Displacement of [3H]EBOB from rat GABA-A receptor alpha6beta2gamma2 expressed in HEK293 cell membranes at 10 uM after 90 mins by liquid scintillation counting analysis relative to control; in short: as §1
[18] = target: T12, Gamma-aminobutyric acid receptor subunit alpha-6/beta-2 (Rattus norvegicus) (UniProt P30191+P63138); test: Displacement of [3H]EBOB from rat GABA-A receptor alpha6beta2 expressed in HEK293 cell membranes at 10 uM after 90 mins by liquid scintillation counting analysis relative to control; in short: as §1
[19] = target: Gamma-aminobutyric acid receptor subunit alpha-6/beta-2 (Rattus norvegicus, UniProt P30191+P63138); test: Displacement of [3H]EBOB from rat GABA-A receptor alpha6beta2 expressed in HEK293 cell membranes after 90 mins by liquid scintillation counting analysis; in short: as §1
[20] = target: Gamma-aminobutyric acid receptor subunit alpha-1/beta-3 (Rattus norvegicus) (UniProt P62813+P63079); test: Displacement of [3H]EBOB from rat GABA-A receptor alpha1beta3 expressed in HEK293 cell membranes at 10 uM after 90 mins by liquid scintillation counting analysis relative to control; in short: as §1
[21] = target: T3, Gamma-aminobutyric acid receptor subunit alpha-1/beta-3/gamma-2 (Rattus norvegicus); test: Displacement of [3H]EBOB from rat GABA-A receptor alpha1beta3gamma2 expressed in HEK293 cell membranes at 10 uM after 90 mins by liquid scintillation counting analysis relative to control; in short: as §1
[22] = target: T4, Gamma-aminobutyric acid receptor subunit alpha-1/beta-3/delta (Rattus norvegicus); test: Displacement of [3H]EBOB from rat GABA-A receptor alpha1beta3delta expressed in HEK293 cell membranes at 10 uM after 90 mins by liquid scintillation counting analysis relative to control; in short: as §1
[23] = target: T5, Gamma-aminobutyric acid receptor subunit alpha-4/beta-3 (Rattus norvegicus); test: Displacement of [3H]EBOB from rat GABA-A receptor alpha4beta3 expressed in HEK293 cell membranes up to 10 uM after 90 mins by liquid scintillation counting analysis relative to control; in short: as §1
[24] = target: T6, Gamma-aminobutyric acid receptor subunit alpha-4/beta-3/gamma-2 (Rattus norvegicus); test: Displacement of [3H]EBOB from rat GABA-A receptor alpha4beta3gamma2 expressed in HEK293 cell membranes up to 10 uM after 90 mins by liquid scintillation counting analysis relative to control; in short: as §1
[25] = target: T7, Gamma-aminobutyric acid receptor subunit alpha-4/beta-3/delta (Rattus norvegicus); test: Displacement of [3H]EBOB from rat GABA-A receptor alpha4beta3delta expressed in HEK293 cell membranes up to 10 uM after 90 mins by liquid scintillation counting analysis relative to control; in short: as §1
[26] = target: T12, Gamma-aminobutyric acid receptor subunit alpha-6/beta-2 (Rattus norvegicus); test: Displacement of [3H]EBOB from rat GABA-A receptor alpha6beta2 expressed in HEK293 cell membranes up to 10 uM after 90 mins by liquid scintillation counting analysis relative to control; in short: as §1
Rattus norvegicus = species: Rattus norvegicus; test: Selectivity ratio of IC50 for rat GABA-A receptor alpha6beta3delta expressed in HEK293 cells to IC50 for rat GABA-A receptor alpha6beta2delta expressed in HEK293 cells; type: cell-based
[27] = target: T8, Gamma-aminobutyric acid receptor subunit alpha-6/beta-3 (Rattus norvegicus); test: Displacement of [3H]EBOB from rat GABA-A receptor alpha6beta3 expressed in HEK293 cell membranes at 10 uM after 90 mins by liquid scintillation counting analysis relative to control; in short: as §1
[28] = target: T11, Gamma-aminobutyric acid receptor subunit alpha-6/beta-3/delta (Rattus norvegicus); test: Displacement of [3H]EBOB from rat GABA-A receptor alpha6beta3delta expressed in HEK293 cell membranes up to 10 uM after 90 mins by liquid scintillation counting analysis relative to control; in short: as §1
[29] = target: T2, Gamma-aminobutyric acid receptor subunit alpha-6/beta-3/gamma-2 (Rattus norvegicus); test: Displacement of [3H]EBOB from rat GABA-A receptor alpha6beta3gamma2 expressed in HEK293 cell membranes at 10 uM after 90 mins by liquid scintillation counting analysis relative to control; in short: as §1
[30] = target: T9, Gamma-aminobutyric acid receptor subunit alpha-6/beta-3; test: Displacement of [3H]EBOB from rat GABA-A receptor alpha6beta3 expressed in HEK293 cell membranes after 90 mins by liquid scintillation counting analysis; in short: as §1
[31] = target: T10, Gamma-aminobutyric acid receptor subunit alpha-6/beta-3/gamma-2; test: Displacement of [3H]EBOB from rat GABA-A receptor alpha6beta3gamma2 expressed in HEK293 cell membranes after 90 mins by liquid scintillation counting analysis; in short: as §1
[32] = target: T8, Gamma-aminobutyric acid receptor subunit alpha-6/beta-3 (Rattus norvegicus); test: Displacement of [3H]EBOB from rat GABA-A receptor alpha6beta3 expressed in HEK293 cell membranes up to 10 uM after 90 mins by liquid scintillation counting analysis relative to control; in short: as §1
[33] = target: T11, Gamma-aminobutyric acid receptor subunit alpha-6/beta-3/delta (Rattus norvegicus); test: Displacement of [3H]EBOB from rat GABA-A receptor alpha6beta3delta expressed in HEK293 cell membranes at 10 uM after 90 mins by liquid scintillation counting analysis relative to control; in short: as §1

T1 sequence (P18506 whole entry): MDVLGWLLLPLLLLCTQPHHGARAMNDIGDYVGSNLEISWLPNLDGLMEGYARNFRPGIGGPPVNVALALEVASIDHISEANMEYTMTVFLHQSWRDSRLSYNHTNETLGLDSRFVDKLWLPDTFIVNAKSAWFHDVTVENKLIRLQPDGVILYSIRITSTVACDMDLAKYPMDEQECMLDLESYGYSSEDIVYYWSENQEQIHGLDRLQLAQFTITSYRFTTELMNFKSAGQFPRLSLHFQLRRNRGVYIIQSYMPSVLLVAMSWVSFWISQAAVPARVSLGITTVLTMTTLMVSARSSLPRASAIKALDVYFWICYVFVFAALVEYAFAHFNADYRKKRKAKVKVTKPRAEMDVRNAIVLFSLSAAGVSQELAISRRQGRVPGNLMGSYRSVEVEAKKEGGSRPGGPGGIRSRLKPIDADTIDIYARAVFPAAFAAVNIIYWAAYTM
T1 sequence (P30191 whole entry): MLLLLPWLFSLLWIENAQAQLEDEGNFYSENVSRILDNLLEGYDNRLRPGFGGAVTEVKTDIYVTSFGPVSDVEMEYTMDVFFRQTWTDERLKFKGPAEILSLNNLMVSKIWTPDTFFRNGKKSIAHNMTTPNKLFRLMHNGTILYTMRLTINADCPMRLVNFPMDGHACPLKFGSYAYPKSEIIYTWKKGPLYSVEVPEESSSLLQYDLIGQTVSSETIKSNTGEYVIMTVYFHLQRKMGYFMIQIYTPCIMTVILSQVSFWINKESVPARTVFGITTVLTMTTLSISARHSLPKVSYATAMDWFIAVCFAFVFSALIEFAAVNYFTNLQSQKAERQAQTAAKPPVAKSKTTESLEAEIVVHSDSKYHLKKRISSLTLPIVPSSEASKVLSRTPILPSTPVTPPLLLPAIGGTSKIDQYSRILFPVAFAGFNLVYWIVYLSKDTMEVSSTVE
T1 sequence (P63079 whole entry): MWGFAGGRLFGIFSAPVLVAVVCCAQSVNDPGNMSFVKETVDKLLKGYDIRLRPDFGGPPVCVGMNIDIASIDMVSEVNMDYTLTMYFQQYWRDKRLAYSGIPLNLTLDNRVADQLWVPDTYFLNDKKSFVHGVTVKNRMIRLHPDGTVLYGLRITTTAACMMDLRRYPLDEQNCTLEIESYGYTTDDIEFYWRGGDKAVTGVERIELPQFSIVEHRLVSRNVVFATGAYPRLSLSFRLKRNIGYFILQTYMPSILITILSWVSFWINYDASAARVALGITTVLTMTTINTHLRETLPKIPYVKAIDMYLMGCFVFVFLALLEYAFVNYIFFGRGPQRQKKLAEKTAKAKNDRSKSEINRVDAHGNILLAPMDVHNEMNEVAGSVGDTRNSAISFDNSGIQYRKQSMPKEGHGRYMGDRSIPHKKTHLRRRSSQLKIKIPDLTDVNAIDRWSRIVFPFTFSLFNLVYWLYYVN
T10 sequence (P18508 whole entry): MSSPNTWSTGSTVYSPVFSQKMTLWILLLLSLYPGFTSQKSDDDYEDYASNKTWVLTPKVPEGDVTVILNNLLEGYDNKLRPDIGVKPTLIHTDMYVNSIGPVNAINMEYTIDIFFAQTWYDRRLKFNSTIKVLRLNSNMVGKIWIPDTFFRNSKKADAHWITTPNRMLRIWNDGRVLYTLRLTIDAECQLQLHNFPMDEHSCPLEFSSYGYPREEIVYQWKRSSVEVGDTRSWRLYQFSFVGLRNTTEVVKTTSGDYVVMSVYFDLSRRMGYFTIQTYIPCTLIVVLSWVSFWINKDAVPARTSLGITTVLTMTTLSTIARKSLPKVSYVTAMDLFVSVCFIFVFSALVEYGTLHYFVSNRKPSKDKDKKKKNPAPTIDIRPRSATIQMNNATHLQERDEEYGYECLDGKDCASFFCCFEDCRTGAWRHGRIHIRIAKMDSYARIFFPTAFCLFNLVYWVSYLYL
T10 sequence (P30191 whole entry): as the sequence (P30191 whole entry) above
T10 sequence (P63079 whole entry): as the sequence (P63079 whole entry) above
T9 sequence (P30191 whole entry): as the sequence (P30191 whole entry) above
T9 sequence (P63079 whole entry): as the sequence (P63079 whole entry) above
Sequence of Gamma-aminobutyric acid receptor subunit alpha-6/beta-2/delta (P18506 whole entry): as the sequence (P18506 whole entry) above
Sequence of Gamma-aminobutyric acid receptor subunit alpha-6/beta-2/delta (P30191 whole entry): as the sequence (P30191 whole entry) above
Sequence of Gamma-aminobutyric acid receptor subunit alpha-6/beta-2/delta (P63138 whole entry): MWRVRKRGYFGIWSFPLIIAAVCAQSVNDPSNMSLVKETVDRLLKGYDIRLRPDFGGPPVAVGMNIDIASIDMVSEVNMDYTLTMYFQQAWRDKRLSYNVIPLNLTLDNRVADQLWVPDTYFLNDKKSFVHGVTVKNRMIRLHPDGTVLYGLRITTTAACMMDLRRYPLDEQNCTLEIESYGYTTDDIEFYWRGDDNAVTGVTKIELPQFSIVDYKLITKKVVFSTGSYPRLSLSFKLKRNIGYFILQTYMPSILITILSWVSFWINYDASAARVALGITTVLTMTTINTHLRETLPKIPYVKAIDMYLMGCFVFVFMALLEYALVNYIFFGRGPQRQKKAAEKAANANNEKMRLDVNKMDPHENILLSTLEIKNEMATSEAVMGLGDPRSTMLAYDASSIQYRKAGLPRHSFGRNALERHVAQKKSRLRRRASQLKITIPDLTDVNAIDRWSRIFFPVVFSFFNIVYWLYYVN
Sequence of Gamma-aminobutyric acid receptor subunit alpha-6/beta-2 (P30191 whole entry): as the sequence (P30191 whole entry) above
Sequence of Gamma-aminobutyric acid receptor subunit alpha-6/beta-2 (P63138 whole entry): as the sequence (P63138 whole entry) above

## CCCCOc1ccc(C(=O)Nc2c(-c3cccs3)nc3ccc(Br)cn23)cc1
[1]
  IC50: 2.18 µM
[2]
  IC50: 2.43 µM
[3]
  Imax: 10%
[4]
  Imax: 54%
[5]
  inhibition: inactive
[6]
  inhibition: inactive
[7]
  inhibition: inactive
[8]
  inhibition: inactive
[9]
  inhibition: inactive
[10]
  inhibition: inactive
[11]
  Imax: 26%
[12]
  IC50: 4.07 µM
[13]
  Imax: 40%
[14]
  IC50: 4.34 µM
[15]
  Imax: 51%
[16]
  IC50: 0.87 µM
[17]
  Imax: 13%
[18]
  inhibition: inactive

## O=C(Nc1c(-c2cccs2)nc2c(Br)cc(Br)cn12)c1ccc(OCCCCF)cc1
[1]
  IC50: 0.76 µM
[19]
  IC50: 0.74 µM
[2]
  IC50: 0.27 µM
[20]
  inhibition: inactive
[21]
  inhibition: inactive
[22]
  inhibition: inactive
[23]
  inhibition: inactive
[24]
  inhibition: inactive
[25]
  inhibition: inactive
[26]
  Imax: 33%
[4]
  Imax: 55%
[11]
  Imax: 57%
[12]
  IC50: 1.29 µM
[13]
  Imax: 44%
[14]
  IC50: 1.28 µM
[15]
  Imax: 55%
[16]
  IC50: 0.49 µM
Rattus norvegicus
  Ratio IC50: 3
[27]
  Imax: 11%
[28]
  Imax: 53%
[17]
  inhibition: inactive
[29]
  inhibition: inactive

## O=C(Nc1c(-c2cccs2)nc2c(Br)cc(Br)cn12)c1ccc(F)cc1
[30]
  IC50: 3.06 µM
[31]
  IC50: 3.39 µM
[1]
  IC50: 1.2 µM
[32]
  Imax: 91%
[3]
  Imax: 103%
[28]
  Imax: 87%

## O=C(Nc1c(-c2cccs2)nc2ccccn12)c1ccc(OCc2ccccc2)cc1
[33]
  Imax: 54%
[27]
  inhibition: inactive
[29]
  inhibition: inactive
